# Where a SMILES comes first, the peptide text is derived from it. The star is where a group is joined. X2 = CC(=O)N[C@@H]1[C@@H](O)[C@H](O)[C@@H](CO)O[C@@H]1*; βGal = OC[C@H]1O[C@@H](*)[C@H](O)[C@@H](O)[C@H]1O; X1 = OC[C@H]1O[C@H](*)[C@H](O)[C@@H](O)[C@H]1O
# Key:
# Escherichia coli [1] = test: Minimum inhibitory concentration (lowest peptide concentration) required to prevent visible bacterial growth after 18 hr of incubation at 37 C in Mueller-Hinton broth against Escherichia coli ML-35; assay type: functional
# In short: (§1)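 Broth microdilution susceptibility test per NCCLS guidelines, in Mueller–Hinton broth with about 1.5–2.0 × 10^5 CFU/mL inoculum. Plates were incubated 18 h at 37 °C. MIC was taken as the lowest peptide concentration with no visible growth. Strains were ATCC strains or clinical isolates; E. coli O18:K1:H7 Bort is an encapsulated isolate from neonatal spinal fluid, and the S. aureus isolate is MRSA.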
# Pseudomonas aeruginosa = test: Minimum inhibitory concentration (lowest peptide concentration) required to prevent visible bacterial growth after 18 hr of incubation at 37 C in Mueller-Hinton broth against Pseudomonas aeruginosa ATCC 27853; assay type: functional; conditions: ATCC 27853, 18 h; in short: as §1
# Salmonella typhimurium = test: Minimum inhibitory concentration (lowest peptide concentration) required to prevent visible bacterial growth after 18 hr of incubation at 37 C in Mueller-Hinton broth against Salmonella Typhimurium ATCC 14028; assay type: functional, Salmonella enterica subsp. enterica serovar Typhimurium; conditions: Salmonella enterica; in short: as §1
# Staphylococcus aureus = test: Minimum inhibitory concentration (lowest peptide concentration) required to prevent visible bacterial growth after 18 hr of incubation at 37 C in Mueller-Hinton broth against Staphylococcus aureus G; assay type: functional; in short: as §1
# Escherichia coli [2] = test: Minimum inhibitory concentration (lowest peptide concentration) required to prevent visible bacterial growth after 18 hr of incubation at 37 C in Mueller-Hinton broth against Escherichia coli D22; assay type: functional; in short: as §1
# Salmonella enteritidis [3] = test: Minimum inhibitory concentration (lowest peptide concentration) required to prevent visible bacterial growth after 18 hr of incubation at 37 C in Mueller-Hinton broth against Salmonella enteritidis D5; conditions: Salmonella enterica
# Escherichia coli [4] = test: Minimum inhibitory concentration (lowest peptide concentration) required to prevent visible bacterial growth after 18 hr of incubation at 37 C in Mueller-Hinton broth against Escherichia coli D21; assay type: functional; in short: as §1
# Klebsiella pneumoniae [5] = test: Minimum inhibitory concentration (lowest peptide concentration) required to prevent visible bacterial growth after 18 hr of incubation at 37 C in Mueller-Hinton broth against Klebsiella pneumoniae 22; assay type: functional; in short: as §1
# Escherichia coli [6] = test: Minimum inhibitory concentration (lowest peptide concentration) required to prevent visible bacterial growth after 18 hr of incubation at 37 C in Mueller-Hinton broth against Escherichia coli O18:K1:H7; assay type: functional; in short: as §1
# Salmonella enteritidis [7] = test: Minimum inhibitory concentration (lowest peptide concentration) required to prevent visible bacterial growth after 18 h of incubation at 37 C in Mueller-Hinton broth against […]; assay type: functional, Salmonella enterica subsp. enterica serovar Enteritidis; conditions: Salmonella enterica; in short: as §1
# Klebsiella pneumoniae [8] = test: Minimum inhibitory concentration (lowest peptide concentration) required to prevent visible bacterial growth after 18 hr of incubation at 37 C in Mueller-Hinton broth against Klebsiella pneumoniae 79; assay type: functional; in short: as §1
# [9] = system: Staphylococcus epidermidis; test: Minimum inhibitory concentration (lowest peptide concentration) required to prevent visible bacterial growth after 18 hr of incubation at 37 C in Mueller-Hinton broth against Staphylococcus epidermidis 4; assay type: functional; in short: as §1
# Escherichia coli [10] = test: Minimum inhibitory concentration (lowest peptide concentration) required to prevent visible bacterial growth after 18 hr of incubation at 37 C in Mueller-Hinton broth against Escherichia coli ATCC 25922; assay type: functional; conditions: ATCC 25922, 18 h; in short: as §1
# Acinetobacter baumannii = test: Minimum inhibitory concentration (lowest peptide concentration) required to prevent visible bacterial growth after 18 hr of incubation at 37 C in Mueller-Hinton broth against Acinetobacter baumannii 118A; assay type: functional; in short: as §1
Molecule,MIC (Escherichia coli [1]) [µM],MIC (Pseudomonas aeruginosa) [µM],MIC (Salmonella typhimurium) [µM],MIC (Staphylococcus aureus) [µM],MIC (Escherichia coli [2]) [µM],MIC (Salmonella enteritidis [3]) [µM],MIC (Escherichia coli [4]) [µM],MIC (Klebsiella pneumoniae [5]) [µM],MIC (Escherichia coli [6]) [µM],MIC (Salmonella enteritidis [7]) [µM],MIC (Klebsiella pneumoniae [8]) [µM],MIC [9] [µM],MIC (Escherichia coli [10]) [µM],MIC (Acinetobacter baumannii) [µM]
CC[C@H](C)[C@H](NC(=O)[C@@H]1CCCN1C(=O)[C@H](CCCN=C(N)N)NC(=O)[C@@H]1CCCN1C(=O)[C@H](Cc1c[nH]cn1)NC(=O)[C@H](CO)NC(=O)[C@@H](NC(=O)[C@@H]1CCCN1C(=O)[C@H](CCCN=C(N)N)NC(=O)[C@@H]1CCCN1C(=O)[C@H](CO)NC(=O)[C@H](Cc1ccc(O)cc1)NC(=O)[C@@H]1CCCN1C(=O)[C@H](CCCN=C(N)N)NC(=O)[C@@H]1CCCN1C(=O)[C@H](CCCCN)NC(=O)CN)[C@@H](C)O[C@H]1O[C@H](CO)[C@H](O)[C@H](O)[C@H]1O)C(=O)N[C@@H](CCCN=C(N)N)C(=O)N[C@H](C(=O)O)C(C)C (H-GKPRPYSPRPT(X1)SHPRPIRV-OH),2,> 128,8,> 64,2,2,> 64,32,2,4,32,> 64,2,> 128
CC[C@H](C)[C@H](NC(=O)[C@@H]1CCCN1C(=O)[C@H](CCCN=C(N)N)NC(=O)[C@@H]1CCCN1C(=O)[C@H](Cc1c[nH]cn1)NC(=O)[C@H](CO)NC(=O)[C@@H](NC(=O)[C@@H]1CCCN1C(=O)[C@H](CCCN=C(N)N)NC(=O)[C@@H]1CCCN1C(=O)[C@H](CO)NC(=O)[C@H](Cc1ccc(O)cc1)NC(=O)[C@@H]1CCCN1C(=O)[C@H](CCCN=C(N)N)NC(=O)[C@@H]1CCCN1C(=O)[C@H](CCCCN)NC(=O)CN)[C@@H](C)O[C@H]1O[C@H](CO)[C@@H](O)[C@H](O)[C@H]1NC(C)=O)C(=O)N[C@@H](CCCN=C(N)N)C(=O)N[C@H](C(=O)O)C(C)C (H-GKPRPYSPRPT(X2)SHPRPIRV-OH),1,> 128,2,> 64,1,1,8,4,1,2,8,> 64,1,> 128
"CC[C@H](C)[C@@H]1NC(=O)[C@H](Cc2ccc(O)cc2)NC(=O)[C@H](C(C)C)NC(=O)[C@@H]2CCCN2C(=O)[C@H](CCCN=C(N)N)NC(=O)[C@H](CC(N)=O)NC(=O)[C@H](CC(N)=O)NC(=O)CNC(=O)[C@H](CC(C)C)NC(=O)[C@H](CCCN=C(N)N)NC(=O)[C@@H]2CCCN2C(=O)[C@H](Cc2c[nH]cn2)NC(=O)[C@@H]2CCCN2C(=O)[C@@H]2CCCN2C(=O)[C@H](CCCN=C(N)N)NC(=O)[C@@H]2CCCN2C(=O)[C@H](CCC(N)=O)NC(=O)[C@@H]2CCCN2C1=O (HELM PEPTIDE1{G.N.N.R.P.V.Y.I.P.Q.P.R.P.P.H.P.R.L}$PEPTIDE1,PEPTIDE1,1:R1-18:R2$$$V2.0)",64,> 128,> 64,> 64,64,> 64,> 64,> 64,32,> 64,> 64,> 64,> 64,> 128
"CC[C@H](C)[C@@H]1NC(=O)[C@@H]2CCCN2C(=O)[C@H](CCCN=C(N)N)NC(=O)[C@@H]2CCCN2C(=O)[C@H](Cc2c[nH]cn2)NC(=O)[C@H](CO)NC(=O)[C@H]([C@@H](C)O)NC(=O)[C@@H]2CCCN2C(=O)[C@H](CCCN=C(N)N)NC(=O)[C@@H]2CCCN2C(=O)[C@H](CO)NC(=O)[C@H](Cc2ccc(O)cc2)NC(=O)[C@@H]2CCCN2C(=O)[C@H](CCCN=C(N)N)NC(=O)[C@@H]2CCCN2C(=O)[C@H](CCCCN)NC(=O)CNC(=O)[C@H](C(C)C)NC(=O)[C@H](CCCN=C(N)N)NC1=O (HELM PEPTIDE1{G.K.P.R.P.Y.S.P.R.P.T.S.H.P.R.P.I.R.V}$PEPTIDE1,PEPTIDE1,1:R1-19:R2$$$V2.0)",> 128,> 128,> 128,> 64,64,> 128,> 64,> 128,> 128,> 128,> 128,> 64,> 128,> 64
H-GKPRPYSPRPASHPRPIRV-OH,16,> 128,32,> 64,> 64,8,> 128,> 128,16,16,> 128,> 64,64,> 128
H-GKPRPYSPRPSHPRPIRV-OH,32,> 128,> 64,> 64,> 64,32,> 64,> 128,64,> 64,> 128,> 64,64,> 64
CC[C@H](C)[C@H](NC(=O)[C@@H]1CCCN1C(=O)[C@H](CCCN=C(N)N)NC(=O)[C@@H]1CCCN1C(=O)[C@H](Cc1c[nH]cn1)NC(=O)[C@H](CO)NC(=O)[C@@H](NC(=O)[C@@H]1CCCN1C(=O)[C@H](CCCN=C(N)N)NC(=O)[C@@H]1CCCN1C(=O)[C@H](CO)NC(=O)[C@H](Cc1ccc(O)cc1)NC(=O)[C@@H]1CCCN1C(=O)[C@H](CCCN=C(N)N)NC(=O)[C@@H]1CCCN1C(=O)[C@H](CCCCN)NC(=O)CN)[C@@H](C)O[C@@H]1O[C@H](CO)[C@H](O)[C@H](O)[C@H]1O)C(=O)N[C@@H](CCCN=C(N)N)C(=O)N[C@H](C(=O)O)C(C)C (H-GKPRPYSPRPT(βGal)SHPRPIRV-OH),1,> 128,8,> 64,2,4,> 64,16,2,4,8,> 64,4,> 128
CC[C@H](C)[C@H](NC(=O)[C@H](Cc1ccc(O)cc1)NC(=O)[C@@H](NC(=O)[C@@H]1CCCN1C(=O)[C@H](CCCNC(=N)N)NC(=O)[C@H](CC(N)=O)NC(=O)[C@H](CC(N)=O)NC(=O)CN)C(C)C)C(=O)N1CCC[C@H]1C(=O)N[C@@H](CCC(N)=O)C(=O)N1CCC[C@H]1C(=O)N[C@@H](CCCNC(=N)N)C(=O)N1CCC[C@H]1C(=O)N1CCC[C@H]1C(=O)N[C@@H](Cc1cnc[nH]1)C(=O)N1CCC[C@H]1C(=O)N[C@@H](CCCNC(=N)N)C(=O)N[C@@H](CC(C)C)C(=O)O [APIDAECIN],4,> 128,8,> 64,4,4,> 64,32,4,4,32,> 64,4,> 128

# Source: ChEMBL document CHEMBL1135826, “Antimicrobial peptides: synthesis and antibacterial activity of linear and cyclic drosocin and apidaecin 1b analogues” (2002)
